In ChEMBL document CHEMBL1137103, “4-Acylamino-and 4-ureidobenzamides as melanin-concentrating hormone (MCH) receptor 1 antagonists” (Bioorg Med Chem Lett, 2004):

Legend:
[1] = molecular target: T1, Melanin-concentrating hormone receptor 1 (Homo sapiens, UniProt Q99705); experiment: Binding affinity against human Melanin-concentrating hormone receptor 1 stably transfected CHO cells was determined using [125I]MCH as radioligand; assay type: cell-based
In short: (§1)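 Whole-cell binding in CHO cells expressing the human receptor with [125I]-MCH tracer. Nonspecific binding defined with 1 µM MCH. IC50 values from displacement by various concentrations of test compound.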

[2] = molecular target: T1, Melanin-concentrating hormone receptor 1; experiment: Binding affinity against human Melanin-concentrating hormone receptor 1 stably transfected CHO cells was determined using scintillation proximity assay (SPA); assay type: cell-based
In short: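 Scintillation proximity binding with CHO membranes incubated with PEI-treated WGA-coupled PVT SPA beads and tracer over various test-compound concentrations. Nonspecific binding defined with 1 µM MCH; IC50 derived.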

[3] = molecular target: T2, Melanin-concentrating hormone receptor 2 (Homo sapiens, UniProt Q969V1); experiment: Binding affinity against human Melanin-concentrating hormone receptor 2 stably transfected CHO cells was determined using [125I]MCH as radioligand; assay type: cell-based; in short: as §1
[4] = molecular target: T1, Melanin-concentrating hormone receptor 1; experiment: Antagonistic activity against human Melanin-concentrating hormone receptor 1 stably transfected CHO cells was determined using IP3 assay; assay type: functional, cell-based
In short: (§2)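 CHO whole cells expressing the human receptor, labelled with 5 µCi [3H]-myo-inositol in inositol-free culture medium. Phosphatidylinositol turnover stimulated by submaximal MCH in the presence of increasing ligand concentrations. Generated [3H]-inositol phosphates purified on anion-exchange resin; IC50 derived.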

[5] = molecular target: T2, Melanin-concentrating hormone receptor 2; experiment: Antagonistic activity against human Melanin-concentrating hormone receptor 2 stably transfected CHO cells was determined using IP3 assay; assay type: functional, cell-based; in short: as §2
[6] = Inhibitory activity against Histamine H2 receptor
[7] = Inhibitory activity against Dopamine transporter; design: species or system Homo sapiens
[8] = molecular target: D(1A) dopamine receptor (Homo sapiens) (UniProt P21728); experiment: Inhibitory activity against Dopamine receptor D1 at 10 uM
[9] = molecular target: D(2) dopamine receptor (Homo sapiens) (UniProt P14416); experiment: Inhibitory activity against Dopamine receptor D2 at 10 uM
[10] = molecular target: Mu-type opioid receptor (Homo sapiens) (UniProt P35372); experiment: Inhibitory activity against Opioid receptor mu 1 at 10 uM
[11] = molecular target: T3, Adenosine receptor A3 (Homo sapiens) (UniProt P0DMS8); experiment: Inhibitory activity against Adenosine A3 receptor at 10 uM
T3 sequence (whole entry): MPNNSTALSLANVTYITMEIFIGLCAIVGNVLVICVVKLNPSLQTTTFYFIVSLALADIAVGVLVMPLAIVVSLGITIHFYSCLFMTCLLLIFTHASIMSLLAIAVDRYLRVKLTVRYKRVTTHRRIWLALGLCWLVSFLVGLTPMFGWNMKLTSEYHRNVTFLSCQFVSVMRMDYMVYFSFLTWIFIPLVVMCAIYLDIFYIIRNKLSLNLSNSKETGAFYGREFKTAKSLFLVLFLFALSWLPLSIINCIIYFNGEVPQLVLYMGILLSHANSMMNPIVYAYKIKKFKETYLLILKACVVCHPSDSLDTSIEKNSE

[12] = molecular target: Sigma non-opioid intracellular receptor 1 (Homo sapiens) (UniProt Q99720); experiment: Inhibitory activity against Opioid receptor sigma 1 at 10 uM
[13] = inhibitory activity against sodium channel (site 2) at 10 uM
[14] = molecular target: T4, Muscarinic acetylcholine receptor M1 (Homo sapiens) (UniProt P11229); experiment: Inhibitory activity against Muscarinic acetylcholine receptor M1 at 10 uM
T4 sequence (whole entry): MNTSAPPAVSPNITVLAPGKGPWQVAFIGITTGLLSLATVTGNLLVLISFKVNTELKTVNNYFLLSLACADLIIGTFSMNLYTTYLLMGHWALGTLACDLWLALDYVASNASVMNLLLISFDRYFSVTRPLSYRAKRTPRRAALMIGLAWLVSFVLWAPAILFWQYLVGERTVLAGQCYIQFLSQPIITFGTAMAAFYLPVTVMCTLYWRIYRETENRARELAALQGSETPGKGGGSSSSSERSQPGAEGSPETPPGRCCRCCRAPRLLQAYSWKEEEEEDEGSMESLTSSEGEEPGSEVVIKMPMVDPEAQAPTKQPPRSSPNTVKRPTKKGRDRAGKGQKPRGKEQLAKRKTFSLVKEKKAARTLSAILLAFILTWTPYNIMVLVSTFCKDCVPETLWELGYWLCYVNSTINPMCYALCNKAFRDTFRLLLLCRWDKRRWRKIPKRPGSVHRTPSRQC

[15] = molecular target: T5, Muscarinic acetylcholine receptor M2 (Homo sapiens) (UniProt P08172); experiment: Inhibitory activity against Muscarinic acetylcholine receptor M2 at 10 uM
T5 sequence (whole entry): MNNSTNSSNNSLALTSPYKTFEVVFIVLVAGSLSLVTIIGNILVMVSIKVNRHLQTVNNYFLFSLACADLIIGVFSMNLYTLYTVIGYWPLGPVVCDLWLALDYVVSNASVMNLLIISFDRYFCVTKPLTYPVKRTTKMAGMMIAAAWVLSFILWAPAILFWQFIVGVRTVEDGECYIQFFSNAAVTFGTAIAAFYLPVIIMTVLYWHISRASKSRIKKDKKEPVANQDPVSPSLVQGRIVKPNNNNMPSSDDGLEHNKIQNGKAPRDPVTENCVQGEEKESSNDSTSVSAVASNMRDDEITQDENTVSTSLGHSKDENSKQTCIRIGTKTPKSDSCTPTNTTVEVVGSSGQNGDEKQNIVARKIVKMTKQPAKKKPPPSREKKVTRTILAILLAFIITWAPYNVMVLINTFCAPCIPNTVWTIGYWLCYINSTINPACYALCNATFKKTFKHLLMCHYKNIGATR

[16] = molecular target: Sodium-dependent noradrenaline transporter (Homo sapiens) (UniProt P23975); experiment: Inhibitory activity against Norepinephrine transporter at 10 uM
[17] = Inhibitory activity against 5-hydroxytryptamine 2A receptor
[18] = Inhibitory activity against 5-hydroxytryptamine 2C receptor

T1 sequence (Q99705 whole entry): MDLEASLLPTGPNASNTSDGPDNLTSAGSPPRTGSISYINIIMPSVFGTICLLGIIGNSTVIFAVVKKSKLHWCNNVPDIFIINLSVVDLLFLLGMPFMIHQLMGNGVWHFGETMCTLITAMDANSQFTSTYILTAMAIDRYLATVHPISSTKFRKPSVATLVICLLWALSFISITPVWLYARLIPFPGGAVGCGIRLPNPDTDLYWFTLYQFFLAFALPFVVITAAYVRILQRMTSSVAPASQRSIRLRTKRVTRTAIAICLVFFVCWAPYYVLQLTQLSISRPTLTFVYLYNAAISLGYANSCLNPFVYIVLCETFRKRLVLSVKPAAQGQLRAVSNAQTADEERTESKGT
T2 sequence (Q969V1 whole entry): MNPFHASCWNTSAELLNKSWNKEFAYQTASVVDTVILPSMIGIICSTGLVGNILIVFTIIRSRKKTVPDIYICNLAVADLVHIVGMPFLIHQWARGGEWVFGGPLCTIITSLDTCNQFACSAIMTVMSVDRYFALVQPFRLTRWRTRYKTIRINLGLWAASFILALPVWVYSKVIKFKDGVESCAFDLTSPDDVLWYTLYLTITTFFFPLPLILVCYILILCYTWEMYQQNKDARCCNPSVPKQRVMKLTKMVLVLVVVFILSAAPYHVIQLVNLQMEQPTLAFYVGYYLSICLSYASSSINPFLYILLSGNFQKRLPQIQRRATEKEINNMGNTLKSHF
Chain of Sodium-dependent noradrenaline transporter (Homo sapiens) (P23975 whole entry): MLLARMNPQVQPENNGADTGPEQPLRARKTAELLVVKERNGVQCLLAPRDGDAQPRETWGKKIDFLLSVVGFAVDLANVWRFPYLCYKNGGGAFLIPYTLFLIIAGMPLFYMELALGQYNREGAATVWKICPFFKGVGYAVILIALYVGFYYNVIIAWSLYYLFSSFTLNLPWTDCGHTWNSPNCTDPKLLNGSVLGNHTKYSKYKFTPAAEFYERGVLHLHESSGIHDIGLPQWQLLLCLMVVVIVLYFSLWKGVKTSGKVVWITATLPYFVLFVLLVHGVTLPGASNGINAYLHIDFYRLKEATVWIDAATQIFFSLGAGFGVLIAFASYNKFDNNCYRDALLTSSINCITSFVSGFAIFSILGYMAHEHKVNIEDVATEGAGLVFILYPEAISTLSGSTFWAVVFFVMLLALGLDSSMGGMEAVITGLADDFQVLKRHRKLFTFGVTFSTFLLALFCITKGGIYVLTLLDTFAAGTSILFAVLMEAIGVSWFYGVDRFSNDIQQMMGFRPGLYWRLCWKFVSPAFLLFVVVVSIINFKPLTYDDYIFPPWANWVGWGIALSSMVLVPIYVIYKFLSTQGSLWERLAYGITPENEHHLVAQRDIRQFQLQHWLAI
Chain of Mu-type opioid receptor (Homo sapiens) (P35372 whole entry): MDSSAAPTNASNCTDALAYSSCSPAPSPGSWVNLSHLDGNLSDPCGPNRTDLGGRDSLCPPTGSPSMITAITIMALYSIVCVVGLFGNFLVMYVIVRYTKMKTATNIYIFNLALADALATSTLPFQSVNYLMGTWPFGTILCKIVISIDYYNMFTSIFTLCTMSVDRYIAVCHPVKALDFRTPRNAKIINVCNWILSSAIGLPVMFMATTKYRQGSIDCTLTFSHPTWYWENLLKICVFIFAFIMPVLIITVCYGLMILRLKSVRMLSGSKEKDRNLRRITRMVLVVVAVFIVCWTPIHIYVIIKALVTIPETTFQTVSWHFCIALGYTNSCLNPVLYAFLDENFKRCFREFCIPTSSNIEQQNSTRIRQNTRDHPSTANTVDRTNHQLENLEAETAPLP
Chain of D(1A) dopamine receptor (Homo sapiens) (P21728 whole entry): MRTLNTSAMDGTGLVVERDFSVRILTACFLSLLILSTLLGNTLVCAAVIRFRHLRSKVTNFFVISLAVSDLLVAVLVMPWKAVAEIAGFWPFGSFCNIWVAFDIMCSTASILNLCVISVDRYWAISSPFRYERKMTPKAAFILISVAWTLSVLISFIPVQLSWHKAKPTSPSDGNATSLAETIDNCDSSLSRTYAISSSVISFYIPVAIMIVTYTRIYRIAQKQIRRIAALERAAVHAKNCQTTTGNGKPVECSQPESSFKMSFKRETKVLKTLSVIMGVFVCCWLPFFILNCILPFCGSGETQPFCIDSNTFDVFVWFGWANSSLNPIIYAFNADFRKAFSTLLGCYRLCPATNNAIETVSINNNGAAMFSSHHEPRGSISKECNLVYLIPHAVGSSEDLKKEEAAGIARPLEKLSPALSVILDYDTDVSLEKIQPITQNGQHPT
Chain of D(2) dopamine receptor (Homo sapiens) (P14416 whole entry): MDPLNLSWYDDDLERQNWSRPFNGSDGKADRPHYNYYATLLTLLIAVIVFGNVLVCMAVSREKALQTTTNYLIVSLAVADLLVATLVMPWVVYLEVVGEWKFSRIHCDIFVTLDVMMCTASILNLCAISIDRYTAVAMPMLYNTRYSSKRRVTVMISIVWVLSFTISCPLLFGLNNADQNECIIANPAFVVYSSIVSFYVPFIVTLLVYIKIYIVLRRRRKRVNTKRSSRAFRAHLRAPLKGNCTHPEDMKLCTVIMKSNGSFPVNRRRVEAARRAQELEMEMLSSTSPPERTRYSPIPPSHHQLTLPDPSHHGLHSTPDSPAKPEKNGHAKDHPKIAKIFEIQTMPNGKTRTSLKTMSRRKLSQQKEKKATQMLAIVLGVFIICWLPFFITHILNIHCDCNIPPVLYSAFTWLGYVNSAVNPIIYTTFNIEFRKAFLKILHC
Chain of Sigma non-opioid intracellular receptor 1 (Homo sapiens) (Q99720 whole entry): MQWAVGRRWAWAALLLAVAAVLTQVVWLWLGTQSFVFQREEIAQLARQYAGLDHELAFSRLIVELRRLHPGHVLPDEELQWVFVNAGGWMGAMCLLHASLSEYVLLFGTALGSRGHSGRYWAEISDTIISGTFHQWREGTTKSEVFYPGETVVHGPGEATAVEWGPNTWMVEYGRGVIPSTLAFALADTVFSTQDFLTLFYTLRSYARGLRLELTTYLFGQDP

IC50 [1] [nM] | IC50 [2] [nM] | IC50 [4] [nM] | SMILES | other results
 | 960 |  | CCN(CC)CCNC(=O)c1ccc(NC(=O)Nc2ccc(SC)cc2)cc1OC | 
20 | 50 | 170 | CCN(CC)CCNC(=O)c1ccc(NC(=O)Nc2ccc(C(F)(F)F)cc2)cc1OC | IC50 [3]: > 100000 nM
60 |  | 250 | CCN(CC)CCNC(=O)c1ccc(NC(=O)Nc2ccc(OC(F)(F)F)cc2)cc1 | IC50 [3]: > 100000 nM; IC50 [5]: > 100000 nM
240 |  | 1950 | CCOc1cc(NC(=O)Nc2ccc(Oc3ccccc3)cc2)ccc1C(=O)NCCN(CC)CC | 
 | 200 |  | CCN(CC)CCNC(=O)c1ccc(NC(=O)Nc2ccc(SC(F)(F)F)cc2)cc1OC | 
 | 2500 |  | CCN(CC)CCNC(=O)c1ccc(NC(=O)Nc2cccc(OC(F)(F)F)c2)cc1OC | 
 | > 100000 |  | CCN(CC)CCNC(=O)c1ccc(N2CCN(c3ccc(Oc4ccccc4)cc3)C2=O)cc1OC | 
 | 4800 |  | CCN(CC)CCNC(=O)c1ccc(NC(=O)Nc2cc(Cl)cc(Cl)c2)cc1OC | 
640 |  | 5290 | COc1cc(NC(=O)c2ccc(-c3ccccc3)cc2)ccc1C(=O)NCCCN(C)C | IC50 [3]: > 100000 nM
 | 710 |  | CCN(CC)CCNC(=O)c1ccc(NC(=O)Nc2ccc(Cl)c(Cl)c2)cc1OC | 
850 |  | 1440 | COc1cc(NC(=O)Nc2ccc(Nc3ccccc3)cc2)ccc1C(=O)NCCCN1CCCCC1 | 
50 | 150 | 260 | CCN(CC)CCNC(=O)c1ccc(NC(=O)Nc2ccc(OC(F)(F)F)cc2)cc1OC | IC50 [6]: 2200 nM; IC50 [7]: 6900 nM; inhibition [8]: 78%; inhibition [9]: 79%; inhibition [10]: 44%; IC50 [3]: > 100000 nM; inhibition [11]: 36%; inhibition [12]: 65%; inhibition [13]: 76%; inhibition [14]: 72%; inhibition [15]: 46%; inhibition [16]: 67%; IC50 [17]: 1300 nM; IC50 [18]: 310 nM
1480 | 9100 |  | COc1cc(NC(=O)Nc2ccc(-c3ccccc3)cc2)ccc1C(=O)NCCCN(C)C | 
 | 13000 |  | CCN(CC)CCNC(=O)c1ccc(NC(=O)Nc2ccc(C(C)=O)cc2)cc1OC | 
8.1 |  | 25 | COc1cc(NC(=O)Nc2cccc(Nc3ccccc3)c2)ccc1C(=O)NCCCN1CCCCC1 | IC50 [3]: 10000 nM
 | 540 |  | CCN(CC)CCNC(=O)c1ccc(N(C)C(=O)Nc2ccc(Oc3ccccc3)cc2)cc1OC | 
 | 3500 |  | CCN(CC)CCNC(=O)c1ccc(NC(=O)Nc2ccc(Oc3ccccc3)cc2)cc1 | 
 | > 100000 |  | CCN(CC)CCNC(=O)c1ccc(NC(=O)Nc2ccccc2)cc1OC | 

More lines, now with the values behind:

SMILES | IC50 [1] [nM] | IC50 [2] [nM] | IC50 [4] [nM] | other results
COc1cc(NC(=O)c2ccc(Oc3ccccc3)cc2)ccc1C(=O)NCCCN(C)C | 1920 |  |  | 
COc1cc(NC(=O)c2ccc(-c3ccccc3)cc2)ccc1C(=O)NC1CCN(Cc2ccccc2)CC1 | 130 |  |  | 
CCN(CC)CCN(C)C(=O)c1ccc(NC(=O)Nc2ccc(Oc3ccccc3)cc2)cc1 |  | 11000 |  | 
CCN(CC)CCNC(=O)c1cc(Cl)c(NC(=O)Nc2ccc(Oc3ccccc3)cc2)cc1OC |  | > 100000 |  | 
CCN(CC)CCNC(=O)c1ccc(NC(=O)c2ccc(-c3ccccc3)cc2)cc1OC | 370 |  |  | 
CCN1CCCC1CNC(=O)c1ccc(NC(=O)Nc2ccc(Oc3ccccc3)cc2)cc1OC (stereo unspecified) | 530 |  | 3450 | 
O=C(Nc1ccc(Oc2ccccc2)cc1)Nc1ccc(C(=O)NCCN2CCN(Cc3ccccc3)CC2)cc1 | 140 |  | 5820 | IC50 [3]: 2880 nM
CCN(CC)CCNC(=O)c1ccc(NC(=O)Nc2cccc(C(F)(F)F)c2)cc1OC |  | 7900 |  | 
CCN1CCCC1CNC(=O)c1ccc(NC(=O)Nc2ccc(Oc3ccccc3)cc2)cc1 (stereo unspecified) | 250 |  | 1300 | IC50 [3]: 6310 nM
CCN1CCCC1CNC(=O)c1ccc(-c2noc(-c3ccc(Oc4ccccc4)cc3)n2)cc1 (stereo unspecified) | 1900 |  |  | 
COc1cc(NC(=O)Nc2cccc(Oc3ccccc3)c2)ccc1C(=O)NCCCN1CCCCC1 | 20 |  | 30 | IC50 [3]: > 100000 nM
CCN(CC)CCNC(=O)c1ccc(NC(=O)Nc2ccc(F)cc2)cc1OC |  | 15800 |  | 
CCN(CC)CCNC(=O)c1ccc(N(C)C(=O)N(C)c2ccc(Oc3ccccc3)cc2)cc1OC |  | > 100000 |  | 
CCN(CC)CCNC(=O)c1ccc(NC(=O)Nc2ccc(C#N)cc2)cc1OC |  | 3200 |  | 
CCN(CC)CCNC(=O)c1ccc(NC(=O)Nc2ccc(C(F)(F)F)cc2)cc1 | 5.3 |  | 170 | 
COc1cc(NC(=O)Nc2cccc(Oc3ccccc3)c2)ccc1C(=O)NCCCN1CCOCC1 | 70 |  | 110 | IC50 [6]: 1800 nM; IC50 [7]: 1500 nM; inhibition [8]: 57%; inhibition [10]: 48%; IC50 [3]: > 100000 nM; inhibition [11]: 48%; inhibition [14]: 64%; inhibition [16]: 68%; IC50 [17]: 670 nM; IC50 [5]: > 100000 nM; IC50 [18]: 1300 nM

SMILES | IC50 [1] [nM] | IC50 [2] [nM] | IC50 [4] [nM] | other results
CN(C)CCNC(=O)c1ccc(NC(=O)c2ccc(-c3ccccc3)cc2)cc1 | > 100000 |  |  | 
COc1cc(NC(=O)c2ccc(-c3ccccc3)cc2)ccc1C(=O)NCCN(C)C | 2410 |  | 12000 | IC50 [3]: > 100000 nM
CCN(CC)CCNC(=O)c1ccc(NC(=O)Nc2ccc(F)c(Cl)c2)cc1OC |  | 3900 |  | 
CCN(CC)CCNC(=O)c1ccc(NC(=O)Nc2cccc(SC)c2)cc1OC |  | 4700 |  | 
CCN(CC)CCNC(=O)c1ccc(NC(=O)c2ccc(Oc3ccccc3)cc2)cc1OC | 1970 |  | 6810 | 
CCN(CC)CCNC(=O)c1ccc(NC(=O)N(C)c2ccc(Oc3ccccc3)cc2)cc1OC |  | 5800 |  | 
CCN(CC)CCNC(=O)c1ccc(NC(=O)Nc2ccc(C(=O)C(F)(F)F)cc2)cc1OC |  | 5900 |  | 
COc1cc(NC(=O)c2ccc(-c3ccccc3)cc2)ccc1C(=O)NCCN1CCN(Cc2ccccc2)CC1 | 640 |  |  | 
CCN(CC)CCN(C)C(=O)c1ccc(NC(=O)Nc2ccc(Oc3ccccc3)cc2)cc1OC |  | > 100000 |  | 
COc1cc(NC(=O)Nc2ccc(Oc3ccccc3)cc2)ccc1C(=O)NCCCN1CCCCC1 | 50 |  |  | IC50 [3]: 10000 nM; IC50 [5]: > 100000 nM
COc1cc(NC(=O)Nc2ccccc2Oc2ccccc2)ccc1C(=O)NCCCN1CCCCC1 | > 10000 |  |  | 
CCN(CC)CCNC(=O)c1ccc(-c2noc(-c3ccc(Oc4ccccc4)cc3)n2)cc1 | 2450 |  |  | 
CCN(CC)CCNC(=O)c1ccc(NC(=O)Nc2cc(OC)cc(OC)c2)cc1OC |  | 18000 |  | 
CCN(CC)CCNC(=O)c1ccc(NC(=O)Nc2ccc(Br)cc2)cc1OC |  | 250 |  | 
CCN(CC)CCNC(=O)c1ccc(NC(=O)Nc2ccc(Oc3ccccc3)cc2)cc1OC | 140 | 720 | 880 | 
CCN(CC)CCNC(=O)c1ccc(NC(=O)Nc2ccc(OC(F)(F)F)cc2Br)cc1OC |  | 8800 |  | 
